Assay results: ChEMBL document CHEMBL3608299, “Identification of N-acylhydrazone derivatives as novel lactate dehydrogenase A inhibitors” (Eur J Med Chem, 2015)
Activity calls are given as the source filed them. The calls are words filed in the database; no cut-off is given here.

What was measured:
[1] = biological target: T1, L-lactate dehydrogenase A chain (Homo sapiens, UniProt P00338); assay: Inhibition of human liver purified lactate dehydrogenase-A using pyruvate as substrate assessed as NADH oxidation for 3 mins by fluorimetric method
Outline: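 Purified human LDH-A was run in a fluorimetric assay. Values were obtained from triplicate points and given as mean ± standard deviation.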

[2] = biological target: T1, L-lactate dehydrogenase A chain; assay: Inhibition of lactate dehydrogenase-A in human Raji cells assessed as reduction of intracellular lactate level after 3 hrs; type: cell-based
Outline: (§1)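 Raji Burkitt's lymphoma cells (MYC-overexpressing) were used for lactic acid production and cell proliferation. All points were run in triplicate and reported as mean ± standard deviation.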

Raji [3] = assay: Antiproliferative activity against human Raji cells after 24 hrs by Trypan blue exclusion method; type: functional, cell-based; outline: as §1
[4] = biological target: T1, L-lactate dehydrogenase A chain; assay: Inhibition of human liver purified lactate dehydrogenase-A using pyruvate as substrate assessed as disappearance of NADH fluorescence
Outline: (§2)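 Purified human LDH-A enzymatic assays were run. Inhibition constants (Ki) were calculated separately versus pyruvate and versus NADH as the varied substrate.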

[5] = biological target: T1, L-lactate dehydrogenase A chain; assay: Inhibition of human liver purified lactate dehydrogenase-A using NADH as substrate assessed as disappearance of NADH fluorescence; outline: as §2
[6] = biological target: T1, L-lactate dehydrogenase A chain; assay: Inhibition of lactate dehydrogenase-A in human Raji cells assessed as reduction of intracellular lactate level at 40 uM after 3 hrs; type: cell-based
Raji [7] = assay: Antiproliferative activity against human Raji cells at 40 uM after 24 hrs by Trypan blue exclusion method; type: functional
Raji [8] = assay: Cell cycle arrest in human Raji cells assessed as accumulation at S phase at 40 uM after 18 hrs using propidium iodide staining by flow cytometry; type: functional, cell-based; conditions: in the assay text read “accumulation at G2/M phase” for “accumulation at S phase”
Outline: (§3)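 Raji cells were exposed for 18 h, then stained with propidium iodide. Cell cycle phase distribution (S, G2/M fractions) was measured by flow cytometry and tested for statistical significance against untreated cells.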

Raji [9] = assay: Cell cycle arrest in human Raji cells assessed as accumulation at G2/M phase at 40 uM after 18 hrs using propidium iodide staining by flow cytometry; type: functional, cell-based; outline: as §3
[10] = biological target: T1, L-lactate dehydrogenase A chain; assay: Inhibition of lactate dehydrogenase-A in human Raji cells assessed as reduction of NAD+ regeneration at 40 uM; type: cell-based
Outline: (§4)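 Intracellular NAD+ and NADH were measured in Raji cells after 18 h exposure to assess the redox balance. The shift was evaluated against untreated cells with statistical testing.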

Raji [11] = assay: Induction of apoptosis in human Raji cells assessed as increase of BCL2 protein expression at 40 uM after 18 hrs by Western blotting; type: functional, cell-based
Outline: (§5)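 After 18 h exposure, Raji cell lysates were analysed by Western blot for the mitochondrial apoptosis regulators BAX and BCL2. The fold change was expressed versus untreated control.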

Raji [12] = assay: Induction of apoptosis in human Raji cells assessed as increase of BAX protein expression at 40 uM after 18 hrs by Western blotting relative to control; type: functional; outline: as §5
Raji [13] = assay: Potentiation of cisplatin-induced cytotoxicity against human Raji cells assessed as combination index at 40 uM after 24 hrs by Trypan blue exclusion method relative to control; type: functional
Outline: (§6)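 Each chemotherapeutic agent was first titrated on Raji cells to its lowest dose giving a statistically significant viability effect at 24 h. That dose was then combined with a fixed concentration of the test agent, and a combination index was calculated, where 0.8–1.2 indicates additivity. Experiments were repeated twice.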

Raji [14] = assay: Potentiation of daunomycin-induced cytotoxicity against human Raji cells assessed as combination index at 40 uM after 24 hrs by Trypan blue exclusion method relative to control; type: functional; outline: as §6
Raji [15] = assay: Potentiation of etoposide-induced cytotoxicity against human Raji cells assessed as combination index at 40 uM after 24 hrs by Trypan blue exclusion method relative to control; type: functional; outline: as §6
Raji [16] = assay: Potentiation of sunitinib-induced cytotoxicity against human Raji cells assessed as combination index at 40 uM after 24 hrs by Trypan blue exclusion method relative to control; type: functional; outline: as §6
[17] = Cytotoxicity against lymphocytes (unknown origin) assessed as cell viability at 200 uM after 24 hrs by Trypan blue exclusion method; type: cell-based; conditions: lymphocyte
Outline: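 Viability of normal lymphocytes after treatment was compared with Raji cultures across a concentration range up to 200. Significance was assessed by ANOVA.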

[18] = biological target: T1, L-lactate dehydrogenase A chain; assay: Inhibition of lactate dehydrogenase-A in human Raji cells assessed as NAD level per 10^6 cells at 40 uM after 18 hrs (reference value: 365 pmol); type: cell-based; outline: as §4
[19] = biological target: T1, L-lactate dehydrogenase A chain; assay: Inhibition of lactate dehydrogenase-A in human Raji cells assessed as NADH level per 10^6 cells at 40 uM after 18 hrs (reference value: 24 pmol); type: cell-based; outline: as §4

| Structure (SMILES) | IC50 [1] [µM] | IC50 [2] [µM] | IC50 (Raji [3]) [µM] | other results |
| --- | --- | --- | --- | --- |
| COc1cc(C(=O)N/N=C/c2ccc(-c3cccc(C(=O)O)c3)o2)cc(OC)c1OC | 37 | 42 | 38 | Ki [4]: 39 µM; Ki [5]: 47 µM; inhibition [6]: 50%; inhibition at 40 µM (Raji [7]): 50%; Activity (Raji [8]): Active; Activity (Raji [9]): Active; inhibition [10]: Active; Activity (Raji [11]): inactive; fold change (FC) (Raji [12]): 6.7; CI (Raji [13]): 1; CI (Raji [14]): 0.88; CI (Raji [15]): 0.86; CI (Raji [16]): 1.08; Activity [17]: Non-toxic; Activity [18]: 351 pmol; Activity [19]: 26 pmol |
| COc1cc(C(=O)N/N=C/c2cc(-c3cccc(C(=O)O)c3)co2)cc(OC)c1OC | 32 | 52 | 48 |  |
| N#CCC(=O)N/N=C/c1ccc(-c2ccc(C(=O)O)cc2)o1 | 37 | > 200 |  |  |
| COc1cc(C(=O)N/N=C/c2ccc(-c3cccc(C(=O)O)c3)s2)cc(OC)c1OC | 41 | 105 | 95 |  |
| O=C(O)c1cccc(-c2ccc(/C=N/NC(=O)c3cccc(CO)c3)o2)c1 | 46 | > 200 | > 200 |  |
| O=C(O)c1cccc(-c2ccc(/C=N/NC(=O)c3cccnc3)o2)c1 | 43 | > 200 | > 200 |  |
| COc1cc(C(=O)N/N=C/c2c[nH]c(-c3cccc(C(=O)O)c3)c2)cc(OC)c1OC |  | > 200 | 80 |  |
| O=C(O)c1cccc(-c2ccc(/C=N/NC(=O)c3ccc4[nH]ncc4c3)o2)c1 | 41 | > 200 | 45 |  |
| COc1cc(C(=O)N/N=C/c2cccc(-c3cccc(C(=O)O)c3)n2)cc(OC)c1OC | > 200 |  |  |  |
| O=C(O)c1cccc(-c2ccc(/C=N/NC(=O)c3ccc4[nH]ccc4c3)o2)c1 | 38 | 100 | 115 |  |
| N#CCC(=O)N/N=C/c1cccc(-c2ccc(C(=O)O)cc2)n1 | > 200 |  |  |  |
| N#CCC(=O)N/N=C/c1ccc(-c2cccc(C(=O)O)c2)o1 | 48 | 115 | 64 |  |
| COC(=O)c1cccc(-c2ccc(/C=N/NC(=O)c3cccnc3)o2)c1 | > 200 |  |  |  |
| COc1cc(C(=O)N/N=C/c2ccc(-c3ccc(C(=O)O)cc3)o2)cc(OC)c1OC | 125 | 134 | 100 |  |
